pIC50: −log10 of the molar value. The source made the active and inactive calls. The calls are words filed in the database; no cut-off is given here.
Assays:
[1] = molecular target: Mitogen-activated protein kinase 8 (Homo sapiens, UniProt P45983); experiment: Inhibition of His-tagged human recombinant JNK1 expressed in insect cells incubated for 1 hr in presence of ATP by Z'-Lyte assay; design: species or system Insect cell
[2] = molecular target: T1, Mitogen-activated protein kinase 9 (Homo sapiens, UniProt P45984); experiment: Inhibition of His-tagged human recombinant JNK2 expressed in baculovirus expression system incubated for 1 hr in presence of ATP by Z'-Lyte assay
Target sequence in this assay (P45984 whole entry): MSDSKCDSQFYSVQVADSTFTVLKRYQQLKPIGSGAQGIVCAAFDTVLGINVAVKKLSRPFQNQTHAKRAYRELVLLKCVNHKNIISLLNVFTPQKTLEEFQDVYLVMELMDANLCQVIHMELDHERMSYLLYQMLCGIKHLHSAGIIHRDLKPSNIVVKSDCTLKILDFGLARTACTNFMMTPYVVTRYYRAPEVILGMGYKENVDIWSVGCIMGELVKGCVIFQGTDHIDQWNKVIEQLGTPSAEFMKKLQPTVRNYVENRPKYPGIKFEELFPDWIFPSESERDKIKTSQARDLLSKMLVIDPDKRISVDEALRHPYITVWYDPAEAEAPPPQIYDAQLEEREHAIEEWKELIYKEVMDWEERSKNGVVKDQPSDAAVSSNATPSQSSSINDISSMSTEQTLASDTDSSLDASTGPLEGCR

[3] = species: Homo sapiens; experiment: Selectivity ratio of IC50 for His-tagged human recombinant JNK1 expressed in insect cells to His-tagged human recombinant JNK2 expressed in baculovirus expression system
In short: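 Z′-Lyte kinase assays of JNK1 and JNK2 with 100 μM ATP and 1 h compound incubation. Fixed time point IC50 was determined in duplicate. The selectivity ratio is JNK1 IC50 over JNK2 IC50.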

[4] = system: MM1.S; experiment: Induction of apoptosis in human MM1.S cells assessed as increase in PARP cleavage at 0.5 to 2.5 uM incubated for 24 hrs by immunoblot analysis; type: functional, cell-based; details: dose 0.5-2.5 µM
[5] = system: MM1.S; experiment: Induction of apoptosis in human MM1.S cells assessed as increase in caspase-3 cleavage at 0.5 to 2.5 uM incubated for 24 hrs by immunoblot analysis; type: functional, cell-based; details: dose 0.5-2.5 µM
[6] = system: MM1.S; experiment: Induction of apoptosis in human MM1.S cells at 250 nM by AnnexinV/PI staining based flow cytometry; type: functional, cell-based
[7] = system: ANBL-6; experiment: Antiproliferative activity against wild type human ANBL-6 cells assessed as inhibition of cell growth incubated for 72 hrs by CellTiter-Glo luminescent assay; type: functional, cell-based
[8] = system: ANBL-6; experiment: Antiproliferative activity against Bortezomib-resistant human ANBL-6 cells assessed as inhibition of cell growth incubated for 72 hrs by CellTiter-Glo luminescent assay; type: functional, cell-based
[9] = molecular target: T1, Mitogen-activated protein kinase 9; experiment: Covalent binding affinity to JNK2 in human MM1.S cells incubated for 6 hrs by biotin-JNK-IN-7 probe based pull-down competition based analysis; type: cell-based
In short: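 MM.1S cells exposed to compound or DMSO 6 h; lysed in HEPES pH 7.4/NP-40 buffer; lysates incubated with 1 μM biotin-JNK-IN-7 overnight at 4 °C then 2 h room temperature; streptavidin pull-down 2–3 h at 4 °C; bound JNK1/JNK2 detected by western blot.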
Target sequence in this assay (P45984 whole entry, looked up): as the sequence (P45984 whole entry) above

[10] = molecular target: T1, Mitogen-activated protein kinase 9; experiment: Binding affinity to wild type N-terminal GST-tagged human recombinant JNK2 (1 to 364 residues) expressed in Escherichia coli in presence of ATP measured every 0.5 mins for 120 mins by fluorescence based analysis
Target sequence in this assay (P45984 whole entry, looked up): as the sequence (P45984 whole entry) above

[11] = Antiproliferative activity against human HAP1 cells assessed as inhibition of cell growth incubated for 3 days by CellTiter-Glo luminescent assay; type: functional, cell-based; details: HAP1, 72 h
[12] = molecular target: Epidermal growth factor receptor (Homo sapiens) (UniProt P00533); experiment: Inhibition of EGFR (unknown origin)
Sequence of Epidermal growth factor receptor (Homo sapiens) (P00533 whole entry): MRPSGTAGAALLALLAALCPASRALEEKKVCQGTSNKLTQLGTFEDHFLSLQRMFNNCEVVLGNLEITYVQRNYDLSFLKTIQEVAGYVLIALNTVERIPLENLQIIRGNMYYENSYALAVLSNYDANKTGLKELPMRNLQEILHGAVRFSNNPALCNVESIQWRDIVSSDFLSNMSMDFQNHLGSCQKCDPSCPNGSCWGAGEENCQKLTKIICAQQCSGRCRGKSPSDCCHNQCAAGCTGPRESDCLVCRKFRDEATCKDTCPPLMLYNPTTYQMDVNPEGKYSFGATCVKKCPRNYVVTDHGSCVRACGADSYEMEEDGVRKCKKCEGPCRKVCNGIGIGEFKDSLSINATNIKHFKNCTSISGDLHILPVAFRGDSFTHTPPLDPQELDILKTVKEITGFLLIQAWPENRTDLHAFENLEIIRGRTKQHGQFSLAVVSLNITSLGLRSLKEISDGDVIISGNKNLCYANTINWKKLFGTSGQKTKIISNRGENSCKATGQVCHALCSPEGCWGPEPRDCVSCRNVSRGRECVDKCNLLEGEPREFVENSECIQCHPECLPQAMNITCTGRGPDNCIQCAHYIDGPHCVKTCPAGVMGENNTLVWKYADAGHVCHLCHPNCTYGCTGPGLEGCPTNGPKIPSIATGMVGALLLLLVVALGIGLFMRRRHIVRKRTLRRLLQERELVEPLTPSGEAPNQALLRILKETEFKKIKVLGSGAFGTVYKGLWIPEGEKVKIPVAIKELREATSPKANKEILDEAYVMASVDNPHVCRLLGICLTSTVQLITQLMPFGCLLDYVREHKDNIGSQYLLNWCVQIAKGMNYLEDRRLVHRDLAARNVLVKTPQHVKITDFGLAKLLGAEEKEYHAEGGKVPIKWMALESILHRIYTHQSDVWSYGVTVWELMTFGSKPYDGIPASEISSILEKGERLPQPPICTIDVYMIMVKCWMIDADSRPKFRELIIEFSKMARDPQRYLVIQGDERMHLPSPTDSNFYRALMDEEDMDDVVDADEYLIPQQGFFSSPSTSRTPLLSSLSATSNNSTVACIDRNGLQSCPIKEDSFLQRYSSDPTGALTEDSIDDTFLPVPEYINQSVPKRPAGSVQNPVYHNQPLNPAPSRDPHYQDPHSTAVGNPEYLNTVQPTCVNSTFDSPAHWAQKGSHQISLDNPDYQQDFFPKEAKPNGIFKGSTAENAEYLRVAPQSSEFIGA

[13] = species: Homo sapiens; experiment: Inhibition of CK1 (unknown origin)
[14] = molecular target: Epithelial discoidin domain-containing receptor 1 (Homo sapiens) (UniProt Q08345); experiment: Inhibition of DDR1 (unknown origin)
Sequence of Epithelial discoidin domain-containing receptor 1 (Homo sapiens) (Q08345 whole entry, the tested form may be a part): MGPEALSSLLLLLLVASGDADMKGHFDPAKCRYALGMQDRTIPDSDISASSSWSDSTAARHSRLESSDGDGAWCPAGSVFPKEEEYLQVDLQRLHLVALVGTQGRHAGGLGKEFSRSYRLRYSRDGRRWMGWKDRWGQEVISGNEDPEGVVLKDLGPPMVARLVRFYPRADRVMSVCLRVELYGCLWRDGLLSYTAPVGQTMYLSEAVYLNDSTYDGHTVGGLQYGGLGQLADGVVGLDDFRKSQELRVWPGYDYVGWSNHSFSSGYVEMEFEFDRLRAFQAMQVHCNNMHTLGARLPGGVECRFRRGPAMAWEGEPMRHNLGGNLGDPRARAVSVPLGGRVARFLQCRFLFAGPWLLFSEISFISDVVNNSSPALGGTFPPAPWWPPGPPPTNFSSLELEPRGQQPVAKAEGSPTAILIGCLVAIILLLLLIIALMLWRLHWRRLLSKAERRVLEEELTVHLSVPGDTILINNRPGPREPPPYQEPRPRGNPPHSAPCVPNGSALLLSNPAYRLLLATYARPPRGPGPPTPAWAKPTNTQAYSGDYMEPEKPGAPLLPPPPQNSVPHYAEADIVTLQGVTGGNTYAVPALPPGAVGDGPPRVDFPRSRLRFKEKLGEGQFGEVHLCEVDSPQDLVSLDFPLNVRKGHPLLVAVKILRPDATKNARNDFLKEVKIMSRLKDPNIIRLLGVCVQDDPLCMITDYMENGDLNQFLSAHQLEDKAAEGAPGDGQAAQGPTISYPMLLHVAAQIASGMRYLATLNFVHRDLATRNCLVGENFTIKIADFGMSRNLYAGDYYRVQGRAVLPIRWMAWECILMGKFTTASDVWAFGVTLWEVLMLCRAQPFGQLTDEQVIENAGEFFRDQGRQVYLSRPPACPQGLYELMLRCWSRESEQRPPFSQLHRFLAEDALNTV

[15] = molecular target: CDK7/Cyclin H/MNAT1 (Homo sapiens) (UniProt P51946+P50613+P51948); experiment: Inhibition of CDK7/Cyclin H/MAT1 (unknown origin); type: protein-complex assay
[16] = molecular target: T2, Aurora kinase A (Homo sapiens) (UniProt O14965); experiment: Inhibition of Aurora A kinase (unknown origin)
T2 sequence (whole entry): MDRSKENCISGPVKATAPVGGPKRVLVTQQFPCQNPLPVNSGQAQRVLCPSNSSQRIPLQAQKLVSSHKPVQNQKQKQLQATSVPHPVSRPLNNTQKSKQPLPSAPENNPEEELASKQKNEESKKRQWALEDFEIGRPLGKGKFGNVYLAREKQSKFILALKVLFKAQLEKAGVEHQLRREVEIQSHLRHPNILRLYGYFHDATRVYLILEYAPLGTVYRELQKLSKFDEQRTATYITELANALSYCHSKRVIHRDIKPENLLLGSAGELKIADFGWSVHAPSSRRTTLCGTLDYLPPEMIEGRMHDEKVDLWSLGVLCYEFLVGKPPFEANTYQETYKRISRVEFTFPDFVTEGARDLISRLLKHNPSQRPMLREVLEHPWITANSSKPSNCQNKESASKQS

[17] = molecular target: Aurora kinase B (Homo sapiens) (UniProt Q96GD4); experiment: Inhibition of Aurora B kinase (unknown origin)
Sequence of Aurora kinase B (Homo sapiens) (Q96GD4 whole entry): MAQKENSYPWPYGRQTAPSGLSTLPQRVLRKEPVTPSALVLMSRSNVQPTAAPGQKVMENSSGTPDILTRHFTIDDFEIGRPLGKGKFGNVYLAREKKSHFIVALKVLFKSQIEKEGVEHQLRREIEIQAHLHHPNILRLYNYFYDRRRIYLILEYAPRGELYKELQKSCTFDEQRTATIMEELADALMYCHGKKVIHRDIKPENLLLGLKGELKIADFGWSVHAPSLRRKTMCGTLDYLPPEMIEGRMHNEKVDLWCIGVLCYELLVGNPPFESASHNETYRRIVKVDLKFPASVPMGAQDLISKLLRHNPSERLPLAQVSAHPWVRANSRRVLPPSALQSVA

Sequence of Mitogen-activated protein kinase 8 (P45983 whole entry): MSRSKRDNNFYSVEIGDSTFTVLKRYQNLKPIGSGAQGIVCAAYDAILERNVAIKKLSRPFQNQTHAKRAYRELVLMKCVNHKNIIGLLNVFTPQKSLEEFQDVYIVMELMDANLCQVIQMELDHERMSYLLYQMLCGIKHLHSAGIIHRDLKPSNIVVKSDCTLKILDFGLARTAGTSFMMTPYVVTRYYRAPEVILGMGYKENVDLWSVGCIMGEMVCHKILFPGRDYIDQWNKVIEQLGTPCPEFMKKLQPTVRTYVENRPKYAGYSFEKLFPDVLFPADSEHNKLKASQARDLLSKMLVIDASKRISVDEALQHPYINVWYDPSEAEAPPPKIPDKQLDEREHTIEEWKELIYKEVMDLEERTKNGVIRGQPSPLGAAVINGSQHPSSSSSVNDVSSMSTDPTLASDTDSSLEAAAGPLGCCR

SMILES	pIC50 [1]	pIC50 [2]	Ratio IC50 [3]	other results
CN(C)C/C=C/C(=O)Nc1ccc(C(=O)N2CCC[C@H](Nc3nccc(-c4c(-c5ccccc5)nn5ccccc45)n3)C2)cc1	7.28	8.30	10	–
Cc1cc(NC(=O)c2cccc(NC(=O)/C=C/CN(C)C)c2)ccc1Nc1nccc(-c2cccnc2)n1	–	–	–	Activity [4]: inactive; Activity [5]: inactive; Activity [6]: inactive; Activity [7]: inactive; Activity [8]: inactive; Activity [9]: Active; Activity [10]: Active
CN(C)C/C=C/C(=O)Nc1ccc(C(=O)N2CCCC[C@H](Nc3nccc(-c4c(-c5ccccc5)nn5ccccc45)n3)C2)cc1	6.59	7.55	9	–
CN(C)C/C=C/C(=O)Nc1ccc(C(=O)N2CC[C@@H](Nc3nccc(-c4c(-c5ccccc5)nn5ccccc45)n3)C2)cc1	8.00	8.70	5	–
CN(C)C/C=C/C(=O)Nc1ccc(C(=O)N2CCCC[C@@H](Nc3nccc(-c4c(-c5ccccc5)nn5ccccc45)n3)C2)cc1	6.41	7.77	23	–
Cc1ccc2c(-c3ccnc(N[C@H]4CCN(C(=O)c5ccc(NC(=O)/C=C/CN(C)C)cc5)C4)n3)c(-c3ccccc3)nn2c1	7.74	9.00	18	–
O=c1ncn2nc(Sc3ccc(F)cc3F)ccc2c1-c1c(Cl)cccc1Cl [NEFLAMAPIMOD]	–	–	–	pIC50 [11]: 5.00
CN(C)C/C=C/C(=O)Nc1ccc(C(=O)N2CC[C@H](Nc3ncc(Cl)c(-c4c(-c5ccccc5)nn5ccccc45)n3)C2)cc1	5.52	6.32	6	–
CN(C)C/C=C/C(=O)Nc1ccc(C(=O)NC2CCCC(Nc3nccc(-c4c(-c5ccccc5)nn5ccccc45)n3)C2)cc1 (configuration not stated)	6.32	7.36	11	–
CN(C)C/C=C/C(=O)Nc1ccc(C(=O)Nc2cccc(Nc3nccc(-c4c(-c5ccccc5)nn5ccccc45)n3)c2)cc1	6.14	8.08	–	inhibition [12]: Active; inhibition [13]: Active; inhibition [14]: Active; inhibition [15]: Active; inhibition [16]: Active; inhibition [17]: Active

Source: ChEMBL document CHEMBL5316351, “Development of a Covalent Inhibitor of c-Jun N-Terminal Protein Kinase (JNK) 2/3 with Selectivity over JNK1” (J Med Chem, 2023)
